KCNK3 block – human KCNK3 channel inhibitors, primary screen, CHO cells, FluxOR thallium flux, B-score; FluxOR fluorescence; active compounds read low; B-score at 10 µM; actives 0.84% (n = 340,000); AID 602410, 2012;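 active means B-score under library mean minus 4 SD, starting fluorescence ratio at most library mean plus 5 SD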;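 further: more negative B-score means stronger inhibition of thallium flux through KCNK3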
KCNK9 inh – KCNK9 potassium channel inhibitors, primary screen, HEK293 cells, thallium flux; AID 488922, 2010; B-score at 10 µM; actives 1.2% (n = 310,000); FluxOR thallium flux fluorescence; active compounds read low;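 active means ratio B-score over 3 SD below the library mean, with starting fluorescence within 5 SD of its mean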;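 further: negative B-score means less thallium flux so channel inhibition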
KCNQ1 inh – inhibitors of human KCNQ1 channel, primary screen, cell-based, thallium flux, high-throughput | B-score at 10 µM | actives 1.3% (n = 310,000) | CHO-K1 KCNQ1, FluxOR thallium flux fluorescence; active compounds read high | Potassium voltage-gated channel subfamily KQT member 1 (Homo sapiens), P51787 | AID 2642, 2010;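 active means compounds whose thallium flux B-score, printed positive for inhibition, exceeds three library SD while starting fluorescence stays within three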;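 further: channel opened by potassium depolarization with thallium stimulus after 20 min compound exposure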
Target sequence (P51787 whole entry, looked up): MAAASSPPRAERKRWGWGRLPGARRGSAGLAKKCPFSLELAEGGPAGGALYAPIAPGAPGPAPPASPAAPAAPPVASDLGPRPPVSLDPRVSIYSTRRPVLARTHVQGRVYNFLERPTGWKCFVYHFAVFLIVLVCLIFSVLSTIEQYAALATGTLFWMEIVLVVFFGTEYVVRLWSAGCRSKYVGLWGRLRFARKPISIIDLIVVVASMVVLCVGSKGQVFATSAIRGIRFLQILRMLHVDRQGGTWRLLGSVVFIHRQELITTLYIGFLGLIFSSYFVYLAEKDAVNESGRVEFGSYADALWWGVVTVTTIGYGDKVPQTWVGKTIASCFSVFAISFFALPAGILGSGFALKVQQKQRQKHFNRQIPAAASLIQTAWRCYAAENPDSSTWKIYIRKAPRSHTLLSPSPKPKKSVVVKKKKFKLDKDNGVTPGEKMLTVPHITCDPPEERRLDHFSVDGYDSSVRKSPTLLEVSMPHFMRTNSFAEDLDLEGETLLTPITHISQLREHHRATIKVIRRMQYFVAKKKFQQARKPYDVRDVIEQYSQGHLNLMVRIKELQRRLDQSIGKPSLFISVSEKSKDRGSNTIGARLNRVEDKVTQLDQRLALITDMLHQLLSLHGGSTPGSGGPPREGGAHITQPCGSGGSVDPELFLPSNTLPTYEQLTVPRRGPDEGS
KCNQ1 act – potentiators or activators of KCNQ1 channel, primary screen, cell-based, thallium flux, high-throughput; Potassium voltage-gated channel subfamily KQT member 1 (Homo sapiens), P51787; CHO-K1 KCNQ1, thallium flux FluxOR fluorescence; active compounds read high; B-score at 10 µM; actives 0.35% (n = 310,000); AID 2648, 2010;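 active means fluorescence ratio B-score, a plate-corrected score, at least three library SD, with initial intensity B-score within 5 SD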
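Assay system: CHO-K1 cells stably expressing KCNQ1. Medium: assay buffer for compound exposure, DMSO matched across wells. Timing: 37 °C overnight plating, 90-min dark dye load, 20-min compound pretreatment. Signal: kinetic FluxOR fluorescence, 10 s baseline plus 110 s post-stimulus.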
hERG rescue – hERG rescue from dofetilide block, primary screen, cell-based, CHO-hERG, FluxOR thallium flux, dofetilide IC70 | AID 1511, 2009 | activation (rescue from dofetilide block), less the hit threshold, % at 10 µM | actives 0.51% (n = 310,000) | dofetilide IC70 present;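 active means activation above the mean of controls blocked by dofetilide plus 5 SD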;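 further: thallium influx through hERG after potassium depolarization seen as dye fluorescence rise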
Kir21 inh – inhibitors of mouse Kir2.1 inward-rectifier potassium channel; Inward rectifier potassium channel 2 (Mus musculus), P35561; HEK293-Kir2.1, FluxOR thallium flux fluorescence; active compounds read low; B-score at 10 µM; actives 0.85% (n = 310,000); AID 1672, 2009;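 active means fluorescence ratio B-score at or below minus 3 SD of library scores, with starting-brightness B-score within 2 SD, cut at about -4.2 in these data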;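 further: channel flux triggered by added potassium and thallium sulfate stimulus; B-score of peak minus minimum fluorescence over baseline after thallium stimulus; more negative B-score means stronger Kir2.1 block with less thallium influx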
KCNQ1 block val – KCNQ1 potassium channel inhibitors, confirmation, cell-based, Tl flux, duplicate; shares compounds with KCNQ1 inh; KCNQ1 cell line, FluxOR thallium flux fluorescence; actives 93% (n = 1,600); inhibition, % at 10 µM; AID 588353, 2011;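 active means primary screen active, with duplicate mean exceeding buffer control mean plus 3 SD of buffer wells, cut at about 28% in these data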;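 further: 0% = buffer control ratio and 100% = XE991 inhibitor control ratio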
CHO Tl flux – thallium flux effects in parental CHO cells, counter-screen for KCNQ1 inhibitor project, cell-based, Tl flux; shares compounds with KCNQ1 inh; parental CHO-K1, FluxOR thallium flux fluorescence ratio; active compounds read low; zero means no signal rise above baseline; fluorescence ratio (Tl flux) at 10 µM; actives 21% (n = 1,600); AID 588366, 2011;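 active means mean of duplicate thallium-flux fluorescence ratios in parental host cells more than 5 SD below the buffer control mean, cut at about 0.38 in these data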;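 further: ratio is peak minus minimum fluorescence divided by baseline fluorescence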
KCNQ1 APC inh – KCNQ1 channel inhibitors, confirmation, orthogonal assay, cell-based, automated electrophysiology | KCNQ1-CHO cells, automated patch clamp current | AID 624120, 2012 | actives 20% (n = 490) | shares compounds with KCNQ1 inh | calls only at 10 µM;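 active means KCNQ1 current drop exceeding 3 SD of negative control wells, seen in both duplicate runs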;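 further: steady state current during a 2 s step from -80 to +40 mV; negative values mean current inhibition and positive values mean potentiation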
KCNQ2 inh – KCNQ2 channel inhibition, selectivity assay for KCNQ1 inhibitor project, cell-based; shares compounds with KCNQ1 inh; KCNQ2 cells, FluxOR thallium flux fluorescence; inhibition, % at 10 µM; actives 71% (n = 1,600);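 active means mean percent inhibition of the KCNQ2 thallium signal more than 5 SD above the buffer-only control wells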;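 further: KCNQ2 expressed in CHO cells; 0% = buffer control wells and 100% = XE-991 inhibitor control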
KCNQ1-KCNE1 inh – KCNQ1/KCNE1 channel inhibition, selectivity assay for KCNQ1 inhibitor project, CHO-K1 cells, thallium flux, FluxOR. FluxOR thallium flux fluorescence. shares compounds with KCNQ1 inh. inhibition, % at 10 µM. actives 77% (n = 1,600);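 active means mean percent inhibition of duplicate wells above the buffer-only control mean plus 3 SD of those controls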;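 further: 0% = buffer only wells and 100% = XE-991 inhibitor control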
* hit, by the source's call; i = inactive; . = no result given; + = active, no number. Most compounds without a hit are left out; they make up all but 3.7% or so of the library.

SMILES	KCNK3 block	KCNK9 inh	KCNQ1 inh	KCNQ1 act	hERG rescue	Kir21 inh	KCNQ1 block val	CHO Tl flux	KCNQ2 inh	KCNQ1-KCNE1 inh	others
CC1CCN(c2nnc(-c3ccccc3)c3ccccc23)CC1	i	i	6*	i	-13	-0.52	92*	0.41	90%*	143%*	KCNQ1 APC inh=i
CCOC(=O)c1cc(C#N)c(Oc2ccc(F)cc2)nc1-c1ccccc1	i	i	9*	i	-11	-0.01	70*	0.38*	76%*	104%*
Cc1ccc(NC(=O)Nc2nnc(-c3ccncc3)s2)cc1C	i	i	11*	i	-8	0.82	105*	0.5	i	57%*	KCNQ1 APC inh=i
CCN(CC)c1ccc(/C=N/N2CCOCC2)c(O)c1	i	i	i	i	-7	-0.3	.	.	.	.
Clc1cccc(Cl)c1/C=C/c1nc2ccccc2[nH]1	-8.8*	i	14*	i	-19	-0.48	121*	0.46	93%*	130%*
CC(/C=N/NC(=O)c1ccccc1F)c1ccccc1 (centres undefined)	i	i	i	i	-7	0.45	.	.	.	.
Cc1ccc(-n2cccn2)c(CN2CCCC(C(=O)c3sccc3C)C2)c1 (centres undefined)	i	i	9*	i	-17	-4.5*	72*	0.4	99%*	54%*
CC(=NNC(=O)CSCC(=O)NN=C(C)c1ccccc1)c1ccccc1	i	.	.	.	.	.	.	.	.	.
O=C(N/N=C/c1ccncc1)c1ccccc1[N+](=O)[O-]	i	i	i	i	-3	2.9	.	.	.	.
CCn1c(-c2cc(-c3cccc(OC)c3)nc3ccccc23)n[nH]c1=S	i	i	6*	i	-12	0.91	80*	0.47	i	95%*
Cc1cccc(-c2oc3ccccc3c2C#CCCO)c1	i	i	i	i	-5	-0.2	.	.	.	.
COc1ccc(C(=O)C2CCCN(Cc3cc(Cl)ccc3O)C2)c(OC)c1 (centres undefined)	i	i	6*	i	-13	1.5	62*	0.41	122%*	86%*
Cc1ccc(NC(=O)c2sc3ncnc(N4CCN(c5ccccn5)CC4)c3c2C)c(C)c1	i	i	i	i	-21	1	.	.	.	.
CC(=O)Nc1ccc(S(=O)(=O)N[C@@H](C)C(=O)N2CCN(C/C=C/c3ccccc3)CC2)cc1	i	.	.	.	.	.	.	.	.	.
CC(C)CC(N=Cc1c(O)c2ccccc2oc1=O)C(=O)O (centres undefined)	i	i	i	i	-6	1.7	.	.	.	.

High-throughput results: PubChem BioAssay, Johns Hopkins Ion Channel Center
